For six compounds, ED99 and Emax results are on record in ChEMBL document CHEMBL1255432, “Fast standardized therapeutic-efficacy assay for drug discovery against tuberculosis” (2010).

The structures appear in SMILES notation. Bounds are passed on as bounds.

The subject of test [1] is Mycobacterium tuberculosis. Put plainly: Antimycobacterial activity against Mycobacterium tuberculosis H37Rv infected in B6 mouse assessed as 2 log reduction in bacterial burden in lungs orally treated in water-1% methylcellulose upto 8 days. It counts as functional. Conditions: Lung, po, 192 h. An outline of the steps:
(§1)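 Female B6 mice, 8–10 weeks old, infected intratracheally under 3% isoflurane with 10^5 CFU H37Rv in 50 μl PBS. Oral dosing once daily from day 1 to day 8 at a range of doses; lungs harvested day 9, homogenized and plated; colonies counted after 14 days. ED99 (2-log CFU/lung reduction versus untreated controls) fitted from individual log10 CFU/lung to a logistic equation; 5 mice/group; 95% CI.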

The test system of test [2] is Mycobacterium tuberculosis. Nature of the test: Antimycobacterial activity against Mycobacterium tuberculosis H37Rv infected in B6 mouse assessed as assessed as lowest concentration to reduce bacterial burden in lungs to level of reduction achieved with higher doses orally treated in water-1% methylcellulose upto 8 days. It counts as functional, Lung. An outline of the steps: (§2)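 B6 female mice given intratracheal H37Rv, 105 CFU/mouse in PBS, then oral once-daily treatment on days 1–8 across several doses. On day 9, lung homogenates were plated and CFU counted after 14 days. EDmax taken empirically as the lowest dose giving a lung CFU reduction statistically indistinguishable from higher doses; 5 mice/group.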

Test [3] relates to Mycobacterium tuberculosis. Nature of the test: Antimycobacterial activity against Mycobacterium tuberculosis H37Rv infected in B6 mouse assessed as lowest concentration to reduce bacterial burden in lungs to level of reduction achieved with higher doses orally treated in water upto 8 days. It counts as functional, Lung. An outline of the steps:
as §2

For test [4], the system named is Mycobacterium tuberculosis. Put plainly: Antimycobacterial activity against Mycobacterium tuberculosis H37Rv infected in B6 mouse assessed as 2 log reduction in bacterial burden in lungs orally treated in water upto 8 days. Format: functional. Conditions: Lung, po, 192 h. An outline of the steps: as §1
The subject of test [5] is Mycobacterium tuberculosis. Put plainly: Antimycobacterial activity against Mycobacterium tuberculosis H37Rv infected in B6 mouse assessed as 2 log reduction in bacterial burden in lungs orally treated in water-20% captisol upto 8 days. Format: functional. Conditions: Lung, po, 192 h. An outline of the steps:
as §1

The subject of test [6] is Mycobacterium tuberculosis. Nature of the test: Antimycobacterial activity against Mycobacterium tuberculosis H37Rv infected in B6 mouse assessed as assessed as lowest concentration to reduce bacterial burden in lungs to level of reduction achieved with higher doses orally treated in water-20% captisol upto 8 days. It counts as functional, Lung. An outline of the steps:
as §2

The test system of test [7] is Mycobacterium tuberculosis. Nature of the test: Antimycobacterial activity against Mycobacterium tuberculosis H37Rv infected in B6 mouse assessed as 2 log reduction in bacterial burden in lungs orally treated in water-20% encapsine upto 8 days. It counts as functional. The note with it: Lung, po, 192 h. An outline of the steps: as §1
Test [8] has as its system Mycobacterium tuberculosis. Nature of the test: Antimycobacterial activity against Mycobacterium tuberculosis H37Rv infected in B6 mouse assessed as assessed as lowest concentration to reduce bacterial burden in lungs to level of reduction achieved with higher doses orally treated in water-20% encapsine upto 8 days. Format: functional, Lung. An outline of the steps: as §2

For the compound `CC[C@@H](CO)NCCN[C@@H](CC)CO` [ETHAMBUTOL], in test [1], the ED99 worked out at 21.6 mg/kg. The Emax in test [2] worked out at 300 mg/kg.
`NNC(=O)c1ccncc1` [ISONIAZID]: the Emax in test [3] was 25 mg/kg. For the same compound, in test [4], the ED99 worked out at 0.95 mg/kg.
Consider `CC(=O)NC[C@H]1CN(c2ccc(N3CCOCC3)c(F)c2)C(=O)O1` [LINEZOLID], for which the ED99 in test [1] was found to be 28 mg/kg. Also, the Emax entry in test [2] was “>=300 mg kg-1”.
As for `COc1c(N2C[C@@H]3CCCN[C@@H]3C2)c(F)cc2c(=O)c(C(=O)O)cn(C3CC3)c12` [MOXIFLOXACIN], in test [5], the ED99 stood at 27.7 mg/kg. Moreover, the Emax in test [6] turned out to be 100 mg/kg.
In the case of `NC(=O)c1cnccn1` [PYRAZINAMIDE], the ED99 in test [1] worked out at 362 mg/kg. Besides, in test [2], the Emax entry is “>=1000 mg kg-1”.
In the case of `CO[C@H]1/C=C/O[C@@]2(C)Oc3c(C)c(O)c4c(O)c(c(/C=N/N5CCN(C)CC5)c(O)c4c3C2=O)NC(=O)/C(C)=C\C=C\[C@H](C)[C@H](O)[C@@H](C)[C@@H](O)[C@@H](C)[C@H](OC(C)=O)[C@@H]1C` [RIFAMPIN], the ED99 in test [7] worked out at 9.8 mg/kg. Moreover, the Emax in test [8] turned out to be 30 mg/kg.
